# Assay results: ChEMBL document CHEMBL1124744, “Development of a novel series of (2-quinolinylmethoxy)phenyl-containing compounds as high-affinity leukotriene D4 receptor antagonists. 2. Effects of an additional phenyl ring on receptor affinity” (J Med Chem, 1990)
# pIC50, pKi: −log10 of the molar value.
# Columns and labels:
# Cavia porcellus [1] = species: Cavia porcellus; assay: Oral activity expressed as percent inhibition in LTD4-induced wheal assay in guinea pig at 18 uM; type: functional; conditions: in the assay text read “18 mg/kg” for “18 uM”
# Method in brief: (§1)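 In guinea pigs, compounds were given orally 1 h before intradermal injection of 100 ng LTD4, and wheal inhibition was measured. Five animals were used per dose. ED50 was determined from at least three doses; single doses are reported as % inhibition in mg/kg.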
# [2] = target: T1, Cysteinyl leukotriene receptor 1 (Cavia porcellus, UniProt Q2NNR5); assay: Binding affinity against Cysteinyl leukotriene D4 receptor from guinea pig lung was determined using [3H]-LTD4 (0.2 nM)
# T1 sequence (Q2NNR5 whole entry): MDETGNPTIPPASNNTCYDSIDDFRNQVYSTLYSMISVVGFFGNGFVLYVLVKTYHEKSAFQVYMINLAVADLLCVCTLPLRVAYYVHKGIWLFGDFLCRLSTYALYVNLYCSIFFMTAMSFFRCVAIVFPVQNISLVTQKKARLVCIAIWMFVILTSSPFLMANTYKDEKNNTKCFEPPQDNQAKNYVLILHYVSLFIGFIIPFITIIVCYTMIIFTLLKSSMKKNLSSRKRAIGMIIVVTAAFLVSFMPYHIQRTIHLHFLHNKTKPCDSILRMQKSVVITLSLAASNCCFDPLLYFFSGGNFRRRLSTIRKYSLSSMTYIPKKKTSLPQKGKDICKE
# Method in brief: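 Guinea pig lung membranes were used in a radioligand competition assay against 0.2 nM [3H]LTD4, with compounds at multiple concentrations. IC50 was determined graphically and converted to Ki. Values are means ± SEM of N separate experiments.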
# Cavia porcellus [3] = species: Cavia porcellus; assay: Oral activity expressed as effective dose in leukotriene mediated anaphylaxis assay in guinea pig; type: functional
# Method in brief: (§2)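 Guinea pigs immunized with ovalbumin were pretreated with pyrilamine, propranolol and indomethacin. Compounds were given orally 1 h before aerosol antigen challenge. Six animals were used per dose. ED50 was determined from at least three doses; single doses are reported as % inhibition in mg/kg.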
# Cavia porcellus [4] = species: Cavia porcellus; assay: Inhibition of LTC4-induced contractions from guinea pig peripheral lung strips; type: functional
# Method in brief: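 Guinea pig peripheral lung strips were contracted with 0.2 nM LTC4, and inhibition was measured. IC50 was determined graphically; values are means ± SEM of N separate experiments.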
# Cavia porcellus [5] = species: Cavia porcellus; assay: Oral activity expressed as percent inhibition in leukotriene mediated anaphylaxis assay in guinea pig at 30 uM; type: functional; method in brief: as §2
# Cavia porcellus [6] = species: Cavia porcellus; assay: Oral activity expressed as percent inhibition in leukotriene mediated anaphylaxis assay in guinea pig at 10 uM; type: functional; method in brief: as §2
# Cavia porcellus [7] = species: Cavia porcellus; assay: Oral activity expressed as percent inhibition in LTD4-induced wheal assay in guinea pig at 3 uM; type: functional; method in brief: as §1
# Cavia porcellus [8] = species: Cavia porcellus; assay: Oral activity expressed as percent inhibition in LTD4-induced wheal assay in guinea pig at 9 uM; type: functional; method in brief: as §1
# Cavia porcellus [9] = species: Cavia porcellus; assay: Oral activity expressed as effective dose in LTD4-induced wheal assay in guinea pig; type: functional; method in brief: as §1
# [10] = target: T1, Cysteinyl leukotriene receptor 1; assay: Inhibitory concentration of compound against binding of Cysteinyl leukotriene D4 receptor from guinea pig lung using [3H]LTD4
# [11] = target: T2, Cysteinyl leukotriene receptor 1 (Cavia porcellus) (UniProt Q2NNR5); assay: Binding affinity against Cysteinyl leukotriene D4 receptor from guinea pig lung was determined using [3H]LTD4 (0.2 nM) at compound concentration of 1 uM
# T2 sequence (whole entry): T1 sequence (Q2NNR5 whole entry)
# Cavia porcellus [12] = species: Cavia porcellus; assay: Inhibits leukotriene D4 in guinea pig by wheal essay at 9 uM concentration; type: functional; method in brief: as §1
# Cavia porcellus [13] = species: Cavia porcellus; assay: Inhibits leukotriene mediated anaphylaxis in guinea pig at 60 uM concentration; type: functional; method in brief: as §2
# [14] = target: T1, Cysteinyl leukotriene receptor 1; assay: Binding affinity against Cysteinyl leukotriene D4 receptor from guinea pig trachea using [3H]LTD4; conditions: read-out: pA2 (converted)
# [15] = target: T1, Cysteinyl leukotriene receptor 1; assay: Binding affinity against Cysteinyl leukotriene D4 receptor from guinea pig lung was determined using [3H]LTD4
# Method in brief: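 Guinea pig lung membranes; competition against 0.2 nM [3H]LTD4 with test compounds at multiple concentrations. IC50 was determined graphically and converted to Ki. Values are means ± SEM of N separate experiments.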
# Cavia porcellus [16] = species: Cavia porcellus; assay: Oral activity expressed as percent inhibition in LTD4-induced wheal assay in guinea pig at 13 uM; type: functional
Compound,pKi [2],pIC50 (Cavia porcellus [4]),Inhibition (Cavia porcellus [5]) [%],further results
c1cc(CCc2cccc(-c3nn[nH]n3)c2)cc(OCc2ccc3ccccc3n2)c1,7.77,7.70,–,Inhibition (Cavia porcellus [1]): 44%; ED50 (Cavia porcellus [3]): 24 mg/kg
c1cc(OCc2cccc(-c3nn[nH]n3)c2)cc(OCc2ccc3ccccc3n2)c1,7.80,–,83,Inhibition (Cavia porcellus [1]): 45%
c1ccc(OCc2nn[nH]n2)c(COc2ccc(OCc3ccc4ccccc4n3)cc2)c1,8.68,8.38,–,Inhibition (Cavia porcellus [6]): 61%; Inhibition (Cavia porcellus [7]): 45%
c1ccc2nc(COc3ccc(OCc4ccc(Cc5nnn[nH]5)cc4)cc3)ccc2c1,8.07,7.92,–,Inhibition (Cavia porcellus [8]): 34%; ED50 (Cavia porcellus [3]): 30 mg/kg
c1cc(COc2cccc(OCc3ccc4ccccc4n3)c2)cc(Cc2nnn[nH]2)c1,8.00,7.92,–,ED50 (Cavia porcellus [3]): 10 mg/kg; ED50 (Cavia porcellus [9]): 1.8 mg/kg
c1cc(OCc2ccc3ccccc3n2)cc(OCc2ccccc2Cc2nnn[nH]2)c1,7.92,8.02,75,Inhibition (Cavia porcellus [1]): 17%
COc1cc(-c2nn[nH]n2)ccc1COc1cccc(OCc2ccc3ccccc3n2)c1,8.37,8.05,45,Inhibition (Cavia porcellus [8]): 22%
c1cc(OCc2cccc(OCc3nn[nH]n3)c2)cc(OCc2ccc3ccccc3n2)c1,7.89,7.62,64,Inhibition (Cavia porcellus [1]): 37%
c1cc(COc2ccc(OCc3ccc4ccccc4n3)cc2)cc(OCc2nn[nH]n2)c1,8.10,8.05,27,ED50 (Cavia porcellus [9]): 2.8 mg/kg
O=C(O)c1ccccc1Nc1cccc(OCc2ccc3ccccc3n2)c1 [SR-2640],–,–,–,pIC50 [10]: 7.64
Clc1ccc2ccc(/C=C/c3ccc(OCc4ccccc4Cc4nnn[nH]4)cc3)nc2c1,8.60,–,–,–
c1ccc(Cc2nn[nH]n2)c(COc2ccc(OCc3ccc4ccccc4n3)cc2)c1 [RG-12525],8.52,8.57,–,ED50 (Cavia porcellus [3]): 2.2 mg/kg; Kb [11]: 0.003 µM; ED50 (Cavia porcellus [9]): 4.9 mg/kg
c1cc(OCc2ccc3ccccc3n2)cc(OCc2ccccc2-c2nnn[nH]2)c1,7.70,7.72,–,–
c1cc(COc2ccc(OCc3ccc4ccccc4n3)cc2)cc(Cc2nnn[nH]2)c1,8.10,7.47,–,Inhibition (Cavia porcellus [6]): 64%; ED50 (Cavia porcellus [9]): 3 mg/kg
O=C(O)c1cccc(COc2cccc(OCc3ccc4ccccc4n3)c2)c1,7.40,7.00,–,Inhibition (Cavia porcellus [12]): 7%; Inhibition (Cavia porcellus [13]): 60%
COc1cc(OCc2cccc(OCc3ccc4ccccc4n3)c2)cc(-c2nnn[nH]2)c1,8.00,–,–,–
C(=C\c1ccc2ccccc2n1)/c1ccc(OCc2ccccc2Cc2nnn[nH]2)cc1,8.47,–,–,Inhibition (Cavia porcellus [6]): 80%
CCCc1c(OCC(O)COc2ccc3c(=O)cc(C(=O)O)oc3c2CCC)ccc(C(C)=O)c1O (centres undefined) [FPL-55712],–,6.03,–,–

Compound,pKi [2],pIC50 (Cavia porcellus [4]),Inhibition (Cavia porcellus [5]) [%],further results
c1cc(COc2ccc(-c3nn[nH]n3)cc2)cc(OCc2ccc3ccccc3n2)c1,8.54,7.85,-9,–
O=C(O)c1ccc(COc2cccc(OCc3ccc4ccccc4n3)c2)cc1,7.05,7.12,–,–
c1ccc2nc(COc3ccc(COc4ccc(-c5nn[nH]n5)cc4)cc3)ccc2c1,7.51,7.36,64,ED50 (Cavia porcellus [9]): 8 mg/kg
c1cc(OCc2ccc(Cc3nnn[nH]3)cc2)cc(OCc2ccc3ccccc3n2)c1,8.14,7.70,–,ED50 (Cavia porcellus [3]): 30 mg/kg; ED50 (Cavia porcellus [9]): 6.8 mg/kg
c1cc(OCc2ccc3ccccc3n2)cc(OCc2ccccc2OCc2nn[nH]n2)c1,7.77,7.57,–,Inhibition (Cavia porcellus [1]): 42%; ED50 (Cavia porcellus [3]): 10 mg/kg
c1cc(OCc2ccc(-c3nnn[nH]3)cc2)cc(OCc2ccc3ccccc3n2)c1,8.00,7.92,–,ED50 (Cavia porcellus [3]): 10 mg/kg; ED50 (Cavia porcellus [9]): 6.5 mg/kg
CN(C)C(=O)CCSC(SCCC(=O)O)c1cccc(/C=C/c2ccc3ccc(Cl)cc3n2)c1 (centres undefined) [MK-571],–,–,–,Kb [14]: 0.001 µM
c1cc(COc2ccc(OCc3ccc4ccccc4n3)cc2)cc(-c2nn[nH]n2)c1,8.66,8.70,–,Inhibition (Cavia porcellus [6]): 33%; ED50 (Cavia porcellus [9]): 2 mg/kg
O=S(=O)(Nc1cccc(OCc2ccc3ccccc3n2)c1)C(F)(F)F [RITOLUKAST],–,–,–,pKi [15]: 7.46
COc1cc(-c2nn[nH]n2)ccc1OCc1cccc(OCc2ccc3ccccc3n2)c1,7.80,7.44,9,–
c1cc(COc2cccc(-c3nn[nH]n3)c2)cc(OCc2ccc3ccccc3n2)c1,8.28,7.70,45,ED50 (Cavia porcellus [9]): 28 mg/kg
Clc1ccc2ccc(COc3ccc(OCc4ccccc4Cc4nnn[nH]4)cc3)nc2c1,8.60,–,–,–
COc1cc(OCc2ccc(OCc3ccc4ccccc4n3)cc2)cc(-c2nn[nH]n2)c1,8.12,7.89,–,Inhibition (Cavia porcellus [16]): 26%
COC(=O)c1ccc(COc2cccc(OCc3ccc4ccccc4n3)c2)c(OCc2nn[nH]n2)c1,8.10,7.80,9,–
COc1cc(COc2cccc(OCc3ccc4ccccc4n3)c2)cc(-c2nn[nH]n2)c1,8.15,8.20,–,Inhibition (Cavia porcellus [6]): 17%; ED50 (Cavia porcellus [9]): 38 mg/kg
COc1cc(-c2nn[nH]n2)ccc1OCc1ccc(OCc2ccc3ccccc3n2)cc1,7.66,–,–,–
C(=C\c1cccc(-c2nn[nH]n2)c1)/c1cccc(OCc2ccc3ccccc3n2)c1,8.07,7.70,–,Inhibition (Cavia porcellus [7]): 15%
c1cc(OCc2ccc(OCc3nn[nH]n3)cc2)cc(OCc2ccc3ccccc3n2)c1,8.66,8.10,82,Inhibition (Cavia porcellus [1]): 59%
